Data on 26 molecules can be found in PubChem BioAssay AID504533 (Broad Institute, 2011).

Several values for one entry are separate records, joined by “and”; a condition that tells them apart may be missing. Equal values may be shown once. Records with an inconclusive call do not appear. Activity calls are given as the source filed them.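 The calls were made as follows: active = compound whose fitted half-maximal viability-loss concentration is within ten times its top tested dose in every test run; inconclusive = test runs disagree, or a weak flat or poorly fitted curve; inactive = every test run inactive.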

Test [1] can be described thus: viability loss of control HMLE line – cell-based, HMLE_sh_eGFP, luminescence, powder samples, set 5, counter-screen for breast cancer stem cell project, dose response (AID 504533). As to conditions: HMLE_sh_eGFP viability, CellTiter-Glo luminescence, 72 h. Summed up: (§1)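 test system = HMLE breast epithelial cells expressing shRNA against eGFP | buffer or medium = serum-free CSC medium | doses = 100 nL compound pinned into each well | schedule = about 72 h compound exposure at 37 °C | detection = CellTiter-Glo luminescence, reagent diluted 1:3 in PBS | read-out basis = cell viability from luminescent ATP signal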
(The purpose of a counterscreen is to sort out artefacts and off-target activity.)

In test [2] the test system is HMLE_sh_eGFP viability, CellTiter-Glo luminescence, 72 h. Described as above. In short, it runs like this:
as §1

As for `Cc1ccc2cc(C(=O)NC3=NCCS3)n(C)c2c1`, the activity change, negative = viability loss in test [1] (at 30 µM (top of the series)) is -4.12% (inactive).

With `CC(C)c1ccc(/C=C/C(=O)Nc2nc3ccccc3s2)cc1`, in test [1] (at 19.5 µM (top of the series)), the activity change, negative = viability loss was -0.373% (inactive).

Turning to `CCN(CC)C(=O)c1ccc(COc2ccccc2)o1`, the activity change, negative = viability loss in test [1] (at 19.5 µM (top of the series)) is 6.38% (inactive).

By AC50 is commonly meant the concentration at which the activity in the assay is half-maximal. On to `Cc1cccc(OCc2ccc(C(=O)Nc3nc(C)cs3)o2)c1`, for which the half-maximal activity concentration (AC50) in test [2] was 0.656 µM and 4.39 µM.

In the case of `Cc1cc(Br)ccc1OCC(=O)N/N=C/c1ccc[nH]1`, the activity change, negative = viability loss in test [1] (at 19.5 µM (top of the series)) was -25.7% (inactive).

As for `Cc1csc(NC(=O)c2ccc(COCc3ccccc3)o2)n1`, the AC50 in test [2] is 19.6 µM.

In the case of `CC(C)c1ccc(/C=C/C(=O)N(C)C2=NCCS2)cc1`, the activity change, negative = viability loss in test [1] (at 19.5 µM (top of the series)) is 10.1% (inactive).

On to `Cc1csc(NC(=O)c2ccc(CS(=O)(=O)c3ccccc3)o2)n1`, for which, in test [1] (at 19.5 µM (top of the series)), the activity change, negative = viability loss is -13.3% (inactive).

As for `N#Cc1ccc(/C=C/C(=O)NC2=NCCS2)cc1`, the activity change, negative = viability loss in test [1] (at 19.5 µM (top of the series)) was -10.2% (inactive).

Consider `O=C(Nc1nncs1)c1ccc(COc2ccccc2)o1`, for which the activity change, negative = viability loss in test [1] (at 19.5 µM (top of the series)) was 3.92% (inactive).

As to `Cn1c(C(=O)NC2=NCCS2)cc2ccccc21`, the activity change, negative = viability loss in test [1] (at 19.5 µM (top of the series)) was -5.73% (inactive).

Regarding `Cc1coc(NC(=O)/C=C/c2ccc(C(C)C)cc2)n1`, in test [1] (at 19.5 µM (top of the series)), the activity change, negative = viability loss is -6.75% (inactive).

In the case of `CC(C)Cc1ccc(/C=C/C(=O)NC2=NCCS2)cc1`, in test [2], the AC50 is 3.27 µM.

As for `C/C(=C\C(=O)NC1=NCCS1)c1ccc(CC(C)C)cc1`, the activity change, negative = viability loss in test [1] (at 19.5 µM (top of the series)) is 17.8% (inactive).

Regarding `Cc1cc(C)c(OCC(=O)N/N=C/c2ccc[nH]2)c(C)c1`, the activity change, negative = viability loss in test [1] (at 19.5 µM (top of the series)) is 1.17% (inactive).

On to `Cc1csc(NC(=O)c2ccc(COc3ccccc3S(C)(=O)=O)o2)n1`, for which the activity change, negative = viability loss in test [1] (at 19.5 µM (top of the series)) is 2.08% (inactive).

`COc1cccc(OCc2ccc(C(=O)Nc3nc(C)cs3)o2)c1`: the AC50 in test [2] was 2.64 µM.

`Cc1csc(NC(=O)c2ccc(COC(C)C)o2)n1`: in test [1] (at 19.5 µM (top of the series)), the activity change, negative = viability loss was -0.134% (inactive).

As for `Cc1csc(NC(=O)c2ccc(COC(C)(C)C)o2)n1`, the activity change, negative = viability loss in test [1] (at 19.5 µM (top of the series)) is -4.37% (inactive).

With `COCc1ccc(C(=O)Nc2nc(C)cs2)o1`, the activity change, negative = viability loss in test [1] (at 19.5 µM (top of the series)) was 15.3% (inactive).

Regarding `N#Cc1cnc(NC(=O)c2ccc(COc3ccccc3)o2)s1`, in test [1] (at 19.5 µM (top of the series)), the activity change, negative = viability loss is -1.72% (inactive).

Regarding `CC(C)NC(=O)c1ccc(COc2ccccc2)o1`, in test [1] (at 19.5 µM (top of the series)), the activity change, negative = viability loss is -2.28% (inactive).

Consider `Cc1coc(NC(=O)c2ccc(COc3ccccc3)o2)n1`, for which the activity change, negative = viability loss in test [1] (at 19.5 µM (top of the series)) is 3.69% (inactive).

As to `Cc1csc(NC(=O)c2ccc(CNc3ccccc3)o2)n1`, the concentration at half-maximal activity (AC50) in test [2] was 5.09 µM.

For the molecule `C/C(=C\C(=O)NC1=NCCS1)c1ccc(C)cc1`, in test [1] (at 19.5 µM (top of the series)), the activity change, negative = viability loss was -3.46% (inactive).

`Cc1csc(NC(=O)c2ccc(CCc3ccccc3)o2)n1`: in test [2], the concentration at half-maximal activity (AC50) was 9.08 µM.
